This note sets out measurements from ChEMBL document CHEMBL1159017, “Akuammine and dihydroakuammine, two indolomonoterpene alkaloids displaying affinity for opioid receptors” (J Nat Prod, 1992).

The target of one experiment is Mu-type opioid receptor (Rattus norvegicus, UniProt P33535). The experiment can be described thus: Displacement of [3H]DAMGO from mu opioid receptor in rat central nervous system membrane. It counts as tissue-based. The method, boiled down: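 Rat CNS membranes incubated with 1 nM [3H]-DAGO for 60 min at 20°. Bound and free radioligand separated by rapid filtration, then beta-scintillation counting. Specific binding defined with 10^-5 M unlabelled DAGO (>70%). IC50 (molar concentration giving half-maximal displacement) calculated from displacement curves.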

Experiment [1] is described as follows: Displacement of [3H]U69593 from kappa opioid receptor in guinea pig cerebellum membrane. It counts as cell membranes, Cavia porcellus. The method, boiled down: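 Guinea pig cerebellum homogenate incubated with 1.5 nM [3H]-U 69593 for 60 min at 20°. Rapid filtration, then beta-scintillation counting. Specific binding defined with 10^-5 M U50488H (>70%). IC50, the molar concentration giving half-maximal displacement, derived from displacement curves.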
(Loss of bound radioactivity is the signal in a displacement assay; it reports binding, not function.)

In experiment [2] the target is Delta-type opioid receptor (Rattus norvegicus, UniProt P33533). The experiment can be described thus: Displacement of [3H]pCl-DPDP from delta opioid receptor in rat central nervous system membrane. It is filed as tissue-based. The method, boiled down: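 Rat CNS membranes incubated with 1 nM [3H]-pCl-DPDP-enkephalin for 270 min at 20°. Bound and free ligand separated by rapid filtration; radioactivity counted by beta scintillation. Nonspecific binding set with 10^-5 M unlabelled DPDP-enkephalin (specific >70%). IC50 (half-maximal displacement, molar) obtained from displacement curves.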
Chain of Delta-type opioid receptor (P33533 whole entry): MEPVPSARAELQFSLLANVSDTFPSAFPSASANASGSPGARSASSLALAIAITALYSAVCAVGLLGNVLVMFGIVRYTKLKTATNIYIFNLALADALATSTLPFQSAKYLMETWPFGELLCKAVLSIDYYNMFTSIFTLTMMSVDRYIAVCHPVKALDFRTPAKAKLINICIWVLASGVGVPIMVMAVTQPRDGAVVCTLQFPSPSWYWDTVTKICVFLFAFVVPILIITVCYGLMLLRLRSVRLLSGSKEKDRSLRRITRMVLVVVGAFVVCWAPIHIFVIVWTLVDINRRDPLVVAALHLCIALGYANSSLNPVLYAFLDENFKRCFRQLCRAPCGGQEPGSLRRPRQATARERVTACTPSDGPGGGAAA

Chain of Mu-type opioid receptor (P33535 whole entry): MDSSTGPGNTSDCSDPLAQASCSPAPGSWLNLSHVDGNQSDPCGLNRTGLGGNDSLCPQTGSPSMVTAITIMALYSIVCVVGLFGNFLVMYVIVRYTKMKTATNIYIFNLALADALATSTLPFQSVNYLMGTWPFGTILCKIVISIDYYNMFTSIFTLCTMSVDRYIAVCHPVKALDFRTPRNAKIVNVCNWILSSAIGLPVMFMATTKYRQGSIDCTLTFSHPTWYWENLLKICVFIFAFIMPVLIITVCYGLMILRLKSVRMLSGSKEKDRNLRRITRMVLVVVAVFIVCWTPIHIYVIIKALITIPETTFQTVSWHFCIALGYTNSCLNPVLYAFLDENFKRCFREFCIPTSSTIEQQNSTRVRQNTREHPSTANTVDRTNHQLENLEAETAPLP

Turning to `CN1CC[C@@]2(C)c3cc(O)ccc3N(C)[C@@H]12`, the IC50 (in general, the concentration at which inhibition is half-maximal) at Mu-type opioid receptor turned out to be 0.3 µM; in experiment [1] it was 0.3 µM; in experiment [2] it was 10 µM.

As to `C/C=C1/CN2CC[C@@]34c5cc(O)ccc5N(C)[C@]35OC[C@@]4(C(=O)OC)[C@@H]1C[C@H]25` [AKUAMMINE], the values for the IC50 in experiment [1] and in experiment [2] were 4 µM and 20 µM, respectively.

Turning to `C/C=C1/CN2CC[C@@]34c5cc(O)ccc5N(C)[C@@]23CC[C@H]1[C@@]4(CO)C(=O)OC` [DIHYDROAKUAMMINE], the IC50 on Mu-type opioid receptor is 6 µM; in experiment [1], 20 µM; in experiment [2], greater than 100 µM.
